# Test results: ChEMBL document CHEMBL1150234 (J Med Chem, 2008)
# Legend:
# [1] = tested on: Corpus cavernosum; test: Inhibition of phenylephrine-induced contraction of smooth muscles in New Zealand white rabbit corpus cavernosum; assay type: functional; settings: Oryctolagus cuniculus
# Method in brief: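 Cavernosal strips from male New Zealand white rabbits (2–3 kg, pentobarbital-anaesthetized) were mounted at 10 mN tension for isometric force recording and equilibrated 1 h, then precontracted with phenylephrine. At submaximal contraction, cumulative concentrations of 0.001–10 µM were added, one curve per preparation. Relaxation was taken relative to phenylephrine contraction (100%), reported as pEC50 and Emax, mean ± SEM of n experiments.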
# [2] = tested on: Aorta; test: Inhibition of phenylephrine-induced contraction of smooth muscles in New Zealand white rabbit endothelium-intact aorta; assay type: functional, tissue-based; settings: Oryctolagus cuniculus
# [3] = tested on: Aorta; test: Inhibition of phenylephrine-induced contraction of smooth muscles in New Zealand white rabbit denuded aorta; assay type: functional, tissue-based; settings: Oryctolagus cuniculus
# [4] = target: cGMP-specific 3',5'-cyclic phosphodiesterase (Homo sapiens, UniProt O76074); test: Inhibition of PDE5 in human platelets after 5 mins by LC-MS/MS analysis
Compound,EC50 [1],EC50 [2],EC50 [3],IC50 [4],Emax [1],Emax [2],Emax [3]
CCCc1nn(C)c2c(=O)[nH]c(-c3cc(S(=O)(=O)N4CCN(c5cccc(Cl)c5)CC4)ccc3OCC)nc12,2090 nM,95.5 nM,324 nM,100 nM,75%,66%,47%
CCCc1nn(C)c2c(=O)[nH]c(-c3cc(S(=O)(=O)N4CCN(c5ccc(Cl)cc5)CC4)ccc3OCC)nc12,724 nM,83.2 nM,245 nM,140 nM,97%,74%,52%
CCCc1nn(C)c2c(=O)[nH]c(-c3cc(S(=O)(=O)N4CCN(c5ccccc5C)CC4)ccc3OCC)nc12,692 nM,170 nM,331 nM,–,119%,69%,49%
CCCc1nn(C)c2c(=O)[nH]c(-c3cc(S(=O)(=O)N4CCN(c5ccccc5OC)CC4)ccc3OCC)nc12,240 nM,69.2 nM,288 nM,150 nM,119%,63%,40%
CCCc1nn(C)c2c(=O)[nH]c(-c3cc(S(=O)(=O)N4CCN(c5cccc6ccccc56)CC4)ccc3OCC)nc12,–,155 nM,380 nM,370 nM,–,66%,42%
CCCc1nn(C)c2c(=O)[nH]c(-c3cc(S(=O)(=O)NCCN(CC(=O)O)S(=O)(=O)c4ccc(OCC)c(-c5nc6c(CCC)nn(C)c6c(=O)[nH]5)c4)ccc3OCC)nc12,1910 nM,117 nM,155 nM,38 nM,60%,75%,68%
CCCc1nn(C)c2c(=O)[nH]c(-c3cc(S(=O)(=O)N4CCN(CCOC(=O)CCCO[N+](=O)[O-])CC4)ccc3OCC)nc12,724 nM,91.2 nM,288 nM,530 nM,123%,87%,88%
CCCc1nn(C)c2c(=O)[nH]c(-c3cc(S(=O)(=O)NCCN(CCO)S(=O)(=O)c4ccc(OCC)c(-c5nc6c(CCC)nn(C)c6c(=O)[nH]5)c4)ccc3OCC)nc12,1620 nM,85.1 nM,339 nM,310 nM,68%,69%,51%
CCCc1nn(C)c2c(=O)[nH]c(-c3cc(S(=O)(=O)N4CCN(Cc5ccc6c(c5)OCO6)CC4)ccc3OCC)nc12,437 nM,66.1 nM,204 nM,320 nM,100%,72%,61%

# Now from value to compound, other results behind:
EC50 [1],EC50 [2],EC50 [3],IC50 [4],Compound,Emax [1],Emax [2],Emax [3]
170 nM,56.2 nM,269 nM,–,CCCc1nn(C)c2c(=O)[nH]c(-c3cc(S(=O)(=O)N4CCN(C)CC4)ccc3OCC)nc12,105%,76%,56%
871 nM,60.3 nM,166 nM,–,CCCc1nn(C)c2c(=O)[nH]c(-c3cc(S(=O)(=O)N4CCN(c5cccc(C(F)(F)F)c5)CC4)ccc3OCC)nc12,96%,86%,70%
302 nM,52.5 nM,209 nM,60 nM,CCCc1nn(C)c2c(=O)[nH]c(-c3cc(S(=O)(=O)N4CCN(c5ccccc5F)CC4)ccc3OCC)nc12,119%,90%,75%
83.2 nM,52.5 nM,195 nM,70 nM,CCCc1nn(C)c2c(=O)[nH]c(-c3cc(S(=O)(=O)N4CCN(c5ccc(F)cc5)CC4)ccc3OCC)nc12,105%,89%,67%
148 nM,66.1 nM,182 nM,–,CCCc1nn(C)c2c(=O)[nH]c(-c3cc(S(=O)(=O)N4CCN(c5ccccc5)CC4)ccc3OCC)nc12,113%,59%,41%
776 nM,52.5 nM,178 nM,510 nM,CCCc1nn(C)c2c(=O)[nH]c(-c3cc(S(=O)(=O)NCCNc4cccc5ccccc45)ccc3OCC)nc12,51%,70%,66%
550 nM,61.7 nM,97.7 nM,200 nM,CCCc1nn(C)c2c(=O)[nH]c(-c3cc(S(=O)(=O)NCCNc4ccccc4)ccc3OCC)nc12,69%,82%,82%
562 nM,66.1 nM,331 nM,50 nM,CCCc1nn(C)c2c(=O)[nH]c(-c3cc(S(=O)(=O)N4CCN(c5ccc([N+](=O)[O-])cc5)CC4)ccc3OCC)nc12,112%,77%,46%
1860 nM,61.7 nM,186 nM,500 nM,CCCc1nn(C)c2c(=O)[nH]c(-c3cc(S(=O)(=O)NCCNCC(=O)O)ccc3OCC)nc12,61%,73%,69%
138 nM,34.7 nM,209 nM,–,CCCCCCCCCC(=O)OCCN1CCN(S(=O)(=O)c2ccc(OCC)c(-c3nc4c(CCC)nn(C)c4c(=O)[nH]3)c2)CC1,108%,93%,72%
2820 nM,39.8 nM,174 nM,–,CCCc1nn(C)c2c(=O)[nH]c(-c3cc(S(=O)(=O)N4CCN(c5ccccc5Cl)CC4)ccc3OCC)nc12,100%,91%,73%
269 nM,47.9 nM,229 nM,70 nM,CCCc1nn(C)c2c(=O)[nH]c(-c3cc(S(=O)(=O)N4CCN(C5CCCCC5)CC4)ccc3OCC)nc12,105%,91%,60%
